High-throughput results from PubChem BioAssay.
An excerpt weighted towards active compounds, which were near 2.9% of everything screened.
CHO-K1 Ca PAM: M1 PAM counterscreen hit in parental CHO-K1 cells. ATP EC20, Fluo-8 calcium fluorescence; 0% at ATP EC20, 100% at ATP max. AID 602247. 360,000 tested, 0.02% active. activation, % at 3 µM;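 active = activation above the run cutoff, the mean activation of all test compounds plus 3 SD, cut at about 40% in these data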;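 also: peak over basal fluorescence ratio in a 140 s read after ATP addition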
CHO-K1 Ca ag: nonselective activator or artifact in parental CHO-K1 cells | activation, % at 3 µM | 360,000 tested, 0.48% active | Fluo-8 calcium fluorescence; scaled to maximal ATP response, vehicle zero; in the data active = activation above about 15%;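 also: untransfected CHO-K1 host cells lacking M1 receptor as counterscreen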
OX1R antag-1: blocks the human orexin 1 receptor. CHO/OX1R cells, Fluo-8 calcium fluorescence, orexin A. inhibition, % at 5 µM. 330,000 tested, 0.43% active. AID 434989;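 active = inhibition above its plate's threshold, mean inhibition of all tested compounds on the plate plus 3 SD, cut at about 37% in these data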;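 also: 0% = orexin A challenge wells and 100% = SB-334867-A antagonist wells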
Target sequence (O43613 whole entry, looked up): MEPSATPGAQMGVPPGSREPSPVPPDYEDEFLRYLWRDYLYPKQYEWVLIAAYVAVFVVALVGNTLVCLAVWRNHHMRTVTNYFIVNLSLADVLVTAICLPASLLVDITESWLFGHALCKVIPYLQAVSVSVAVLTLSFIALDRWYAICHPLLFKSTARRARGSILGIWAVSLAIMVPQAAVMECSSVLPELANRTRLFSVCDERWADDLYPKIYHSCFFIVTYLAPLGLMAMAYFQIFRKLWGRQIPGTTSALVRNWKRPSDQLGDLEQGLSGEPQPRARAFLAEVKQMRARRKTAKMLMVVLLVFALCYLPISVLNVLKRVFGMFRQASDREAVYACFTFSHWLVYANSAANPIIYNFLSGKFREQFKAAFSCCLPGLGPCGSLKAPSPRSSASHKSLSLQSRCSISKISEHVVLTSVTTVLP
CHO parental Ca: counter-screen: ATP calcium response change in parental CHO cells. parental CHO-K1, ATP-induced calcium, Fluo-8 fluorescence. inhibition, % at 5.6 µM. 330,000 tested, 0.63% active. AID 463079;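 active = inhibition above that plate's mean sample inhibition plus 3 SD, cut at about 26% in these data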;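 also: 0% = ATP-challenged DMSO wells and 100% = DMSO wells without ATP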
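Material: Parental CHO cells | Reagent: ATP | Compound dosing: Single nominal dose of 5.6 µM per compound | Detection: Intracellular calcium via Fluo-8 no-wash fluorescent dye | Read-out: % inhibition of ATP-induced calcium mobilization | Benchmarks: Low control ATP plus DMSO, high control DMSO only | Replicates: Singlicate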
CHO-K1 Ca antag: M1 antagonist counterscreen hit in parental CHO-K1 cells | ATP-induced calcium, Fluo-8 fluorescence | inhibition, % at 3 µM | 360,000 tested, 0.6% active | AID 602250;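 active = inhibition above a per-plate cutoff, the plate's mean sample inhibition plus 3 SD, cut at about 24% in these data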;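 also: 0% = DMSO plus EC80 ATP and 100% = DMSO alone without ATP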
OX1R antag-2: OX1R (human) antagonism; O43613; OX1R-expressing cells, FRET antagonist read-out; inhibition, % at 6.6 µM; 330,000 tested, 1.8% active; AID 485270; in the data active = inhibition mostly above about 38%, no sharp cut-off; inactive = mostly below about 40%;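 also: 0% = agonist challenge alone and 100% = reference antagonist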
* = called active by the depositor; · = no result given.

SMILES | CHO-K1 Ca PAM | CHO-K1 Ca ag | OX1R antag-1 | CHO parental Ca | CHO-K1 Ca antag | OX1R antag-2
COc1ccc2c(c1)oc1c(SCc3nc4ccccc4[nH]3)nc(C)nc12 | 17 | 4 | 16 | -24 | -22 | 48*
CC(CCc1ccccc1)NC(=O)c1cccs1 (centres undefined) | -18 | 0 | 9 | -4 | 29* | 7
COc1ccc(-c2coc3c(C(=O)NCC4CCOCC4)cccc23)c(C)c1 | -13 | 7 | · | · | 22 | ·
O=C(Cn1c(-c2ccccn2)nc2ccccc21)N/N=C/c1ccccn1 | -14 | 4 | -31 | -17 | 30* | 11
COC(=O)c1c(C(=O)OC)c(-c2ccccc2)n2c1CS(=O)(=O)C2 | -6 | 0 | -21 | -11 | 26* | 16
CN(C)C(=O)c1cc(C(=O)c2c(F)cccc2F)c[nH]1 | 16 | 0 | 2 | 7 | -7 | -6
CCN(CC)CCNC(=O)c1ccc2c(c1NCCO)C(=O)c1ccccc1C2=O | 8 | 0 | -20 | -15 | -3 | 89*
O=C(NCc1ccc(Cl)cc1)c1ccccc1CCc1ccccc1 | 18 | 1 | -20 | -17 | -9 | 32
Cc1ccc(S(=O)(=O)N(CCC(=O)NCc2ccccc2F)c2ccccc2)cc1 | 11 | 0 | -6 | -19 | -6 | 25*
CSc1ccc(CCNC(=O)CSc2ccsc2[N+](=O)[O-])cc1 | -6 | 0 | -26 | -13 | 7 | 49
COc1ccc(C(=O)Nc2cccc3c2CCCC3)c(OC)c1 | 21 | 0 | 18 | -38 | -17 | 57*
Cc1ccc(NC(=O)COC(=O)CN2C(=O)NC(C)(C)C2=O)cc1S(=O)(=O)N1CCOCC1 | 4 | 19* | -12 | -1 | 6 | -1
CC[C@]12c3[nH]c4cc(CCC(=O)N(C)C)ccc4c3CCN1C(=O)[C@@H](CC(=O)NCCc1ccccn1)C[C@@H]2C(=O)N1CCN(C(=O)C2CC2)CC1 | 15 | 0 | -10 | -11 | -19 | 1
CCOc1cc(N2CCOCC2)c(OCC)cc1NC(=O)c1cc(-c2ccco2)nc2ccccc12 | 17 | 5 | -1 | 8 | 2 | 37*
Cc1cccc(NC(=S)NCc2ccco2)n1 | 11 | 17* | -14 | -18 | 2 | 12
CCSc1nc2ccccc2n1CCC(=O)O | 18 | 0 | -1 | -1 | -4 | 16
COc1cccc(C(=O)Nc2ccc3nc(N4CCN(c5ncccn5)CC4)cc(C)c3c2)c1OC | · | · | 1 | -3 | · | 59*
O=C(NCC1CCCO1)C1CCCN(S(=O)(=O)c2cccc3nsnc23)C1 (centres undefined) | 1 | 0 | -2 | -9 | 1 | 55*
O=C(CSc1nnc(-c2c[nH]c3ccccc23)n1CC1CCCO1)Nc1ccc2c(c1)OCCO2 (centres undefined) | 19 | 1 | -19 | -22 | -9 | 26
COc1cccc(Nc2c([N+](=O)[O-])cncc2[N+](=O)[O-])c1 | -1 | 1 | -10 | -7 | -3 | 76*
COC(=O)c1ccc(OCC(=O)c2ccccc2OC)cc1 | 5 | 1 | -22 | -32 | -3 | 45*
COc1ccc(CNCCc2ccccc2)cc1OCC(N)=O | 16 | 0 | -13 | -4 | -20 | 9
CCN(CC)c1ccc2c(-c3ccc(S(=O)(=O)O)cc3S(=O)(=O)[O-])c3ccc(=[N+](CC)CC)cc-3oc2c1 | -3 | 41* | 93* | 75* | 8 | -38
Cc1cc(Nc2ccc(Cl)cc2)nc(-c2ccccc2O)n1 | 16 | 1 | · | · | -7 | ·
CC(=O)OCCNc1cc(SCc2ccco2)c2nonc2c1[N+](=O)[O-] | 22 | 2 | -6 | -1 | -1 | 46
Cc1cc2cc(OCc3ccccc3)ccc2n1C | 19 | 1 | -19 | 5 | -3 | 16
CN=C1S/C(=C\c2ccc(SC)cc2)C(=O)N1C | 9 | 2 | -6 | -6 | -13 | 4
CC1(C(=O)N2CC3(CC(c4cccc([N+](=O)[O-])c4)=NO3)C[C@H]2C(=O)NCC(N)=O)CC1 (some centres undefined) | 13 | 0 | -6 | -2 | -6 | 48*
OC(c1ccc(Cl)c(F)c1)c1ncc(-c2ccc(F)cc2)[nH]1 (centres undefined) | -6 | 1 | · | · | 13 | ·
